Assay [1] can be described thus: inhibitors of TNFa-induced NFkB p65 translocation, primary screen, imaging, HUVEC, MLSMR starter and 10KST1 sets (AID 438;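 active = inhibition above 20% together with a positive visual image hit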;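 also: compound added about 3h40 before a 20 min TNFalpha stimulation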;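 as to inhibition: signal is the nuclear over cytoplasmic p65 intensity ratio per well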). The settings on record: HUVEC TNFa-induced p65 nuclear translocation; cell count: measured here: nuclei count (cytotoxicity indicator), at 2.08 µM; inhibition: at 2 µM, stronger effect = higher value, 0% TNFa-plus-vehicle, 100% no-TNFa wells.
Assay [2] can be described thus: reduction of polyQ htt aggregates in cells – imaging, exon1htt(103Q)mCFP cells, high-content imaging, primary screen (AID 483;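 active = visual image review flags a hit and inhibition of aggregation exceeds 20%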;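 also: compound exposure lasted 3 days before fixation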;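 as to nuclei count: percent of the per-plate median nuclei count of sample wells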). The settings on record: exon1htt(103Q)mCFP cell line, aggregate imaging, at 2 µM; inhibition of aggregation: stronger effect = higher value; nuclei count: measured here: cell count, toxicity.
Assay [3] in a line: endothelial E-selectin expression blockers – imaging, HUVEC, immunofluorescence, MLSMR starter and 10KST1 sets, primary screen (AID 487;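 active = visually confirmed hit in the image check and inhibition above 20%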;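 as to inhibition: signal is fraction of cell area covered by stained E-selectin grains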;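 as to nuclei count: 100% = median nuclei count of all wells on the same plate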). The settings on record: HUVEC TNFalpha-induced E-selectin immunofluorescence imaging, at 2 µM; inhibition: stronger effect = higher value; nuclei count: measured here: cell number, toxicity.
Assay [4] has as its target Voltage-gated potassium channel subunit beta-2 (Rattus norvegicus) (UniProt P62483). Put plainly: inhibitors of rat Kvbeta2 reductase activity – biochemical, NADPH fluorescence, primary screen (AID 622).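 Also: slope of raw intensity against log time taken from 70 to 1610 s.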 As to conditions: recombinant KvBeta, 4-cyanobenzaldehyde reduction, at 10 µM, stronger effect = higher value.
The target is the same in assay [5]. Put plainly: enhancers of rat Kvbeta2 NADPH turnover – biochemical, NADPH fluorescence, primary screen (AID 623;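 active = NADPH fluorescence slope more negative than the mean of all samples by about 3 SD, 99.7% confidence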;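 also: fluorescence intensity change per second fitted from 20 to 320 s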). As to conditions: Recombinant KvBeta, NADPH fluorescence decrease slope, 10 min; at 10 µM; stronger effect = lower value.
Assay [6] has as its target Alpha-2C adrenergic receptor (Homo sapiens) (UniProt P18825). Kind of assay: compounds altering alpha2C-coupled GIRK flux – cell-based, HEK293 alpha2C/GIRK1/2, thallium flux, primary screen (AID 624;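 active = fluorescence slope after compound addition differing from the mean of all screened samples at 99.7% confidence, in either direction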;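 also: slope of fluorescence ratio to pre-addition baseline per second over 15 to 24 s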). As to conditions: thallium flux BTC fluorescence, at 10 µM, actives lie on both sides.
A short description of assay [7]: inhibitors of larval lipid processing in zebrafish, primary screen, whole organism, PED6 fluorescence, gall bladder and intestine (AID 686;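 active = a full or partial loss of lipid-probe fluorescence in the fish gall bladder, intestine or both, judged by eye; inactive = no fluorescence loss, or compound toxic to the fish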;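 also: larvae 5 to 7 days old with five fish per well; signal comes from phospholipase A2 cleavage of quenched PED6 carried via bile; overnight exposure to compound and PED6 before scoring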). As to conditions: Zebrafish larvae PED6 lipid processing, fluorescence scoring; screened at 20 µM (by protocol). An outline of the steps:
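Also added: quenched phospholipase substrate PED6, 100 nM final, ingested by larvae; System: zebrafish larvae, 5-7 d; Quantity: 5 larvae per well; Compound: 20 µM single dose; Schedule: overnight compound and PED6 incubation; Read-out: visual per-well fluorescence inhibition score; Measured by: By-eye fluorescence microscopy; Medium: E3.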

A short description of assay [8]: blockers of RIG-like receptor reporter activation – cell-based, Sendai virus stimulus, luciferase, 10K MLSCN set, TLR/RLR signaling modifier project, primary screen (AID 602276;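 active = inhibition at or above 50% at 10 µM; inactive = inhibition below 50%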;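 also: firefly luciferase from ISG56 promoter only with Renilla not read in this screen; 0% = Sendai virus plus DMSO and 100% = medium plus DMSO without virus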). As to conditions: HEK293 RL24 IRF3 luciferase reporter, at 10 µM, stronger effect = higher value. Background: A reporter such as luciferase makes a cellular process visible.
Assay [9] can be described thus: TLR3 IRF3 reporter activation blockers – cell-based, poly I:C stimulus, luciferase, 10K MLSCN set, primary screen (AID 602277;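 active = inhibition of the reporter signal at or above 50%; inactive = inhibition below 50%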). The settings on record: HEK293-TLR3 RL24 IRF3 luciferase reporter, at 10 µM, stronger effect = higher value.

Each structure is given as a SMILES string. Calls of active or inactive are those of the source.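 The calls were made as follows, unless noted: active = fluorescence slope higher than the sample average by over 3 SD (cut at about -0.22 in these data, passing the limit was not always enough); inactive = the rest.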

Chain of Voltage-gated potassium channel subunit beta-2 (Rattus norvegicus) (P62483 whole entry, looked up): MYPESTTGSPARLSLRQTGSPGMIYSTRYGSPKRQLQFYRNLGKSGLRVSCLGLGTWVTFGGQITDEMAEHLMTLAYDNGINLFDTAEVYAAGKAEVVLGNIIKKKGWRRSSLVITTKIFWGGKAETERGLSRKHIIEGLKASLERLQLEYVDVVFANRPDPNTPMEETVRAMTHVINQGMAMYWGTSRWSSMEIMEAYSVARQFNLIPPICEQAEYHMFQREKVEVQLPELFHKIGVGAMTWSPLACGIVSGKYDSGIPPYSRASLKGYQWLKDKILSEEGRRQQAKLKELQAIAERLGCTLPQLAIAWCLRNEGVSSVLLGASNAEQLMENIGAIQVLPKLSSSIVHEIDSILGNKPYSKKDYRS
Chain of Alpha-2C adrenergic receptor (Homo sapiens) (P18825 whole entry, looked up): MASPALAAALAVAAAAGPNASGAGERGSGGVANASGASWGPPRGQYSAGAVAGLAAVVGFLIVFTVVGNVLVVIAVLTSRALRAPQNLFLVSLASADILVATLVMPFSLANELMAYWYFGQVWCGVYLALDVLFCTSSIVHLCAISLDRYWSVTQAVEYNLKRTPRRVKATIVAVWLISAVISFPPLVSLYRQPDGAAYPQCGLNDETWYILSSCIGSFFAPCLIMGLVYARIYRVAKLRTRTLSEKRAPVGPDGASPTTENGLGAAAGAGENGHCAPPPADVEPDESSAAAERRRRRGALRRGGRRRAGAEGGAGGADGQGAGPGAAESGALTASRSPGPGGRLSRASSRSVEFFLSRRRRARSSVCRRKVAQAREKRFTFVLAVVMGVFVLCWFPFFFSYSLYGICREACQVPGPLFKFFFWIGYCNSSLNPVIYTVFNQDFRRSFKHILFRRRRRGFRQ

Consider `Cc1cccc(NC(=O)c2ccc(S(=O)(=O)N(C)C)cc2)n1`, for which the cell count in assay [1] came out at 290. The inhibition (commonly the relative decrease from the control value, in per cent) in [1] is -5.5% (inactive); in assay [3], -126% (inactive); in assay [8] it was -11.6% (inactive); in assay [9], -45.9% (inactive). In addition, the inhibition of aggregation in assay [2] is 4.5% (inactive). Moreover, the values for the nuclei count in assay [2] and in [3] were 108% and 94.4%, respectively. In addition, the fluorescence slope in assay [4] was -0.318 (inactive). For the same compound, in assay [5], the NADPH fluorescence slope was -2.4e-05 (inactive). Also, in [6], the slope was 0.00507 (inactive). Also, the compound was classed as inactive in [7].

For the compound `Cn1c(=O)[nH]c(=O)c2c1nc(N1CCOCC1)n2CC(O)COc1ccc2ccccc2c1` (stereo not given), the cell count in assay [1] was 438. The inhibition was -4.5% (inactive) in [1], -54.4% (inactive) in [3], 15.8% (inactive) in assay [8] and 19.3% (inactive) in assay [9]. In addition, the inhibition of aggregation in [2] was 10.8% (inactive). Moreover, the nuclei count in assay [2] was found to be 107%; in [3], 120%. Also, the fluorescence slope in assay [4] was -0.44 (inactive). For the same compound, the NADPH fluorescence slope in [5] is -3.2e-05 (inactive). Further, the slope in assay [6] is 0.00556 (inactive). Moreover, the result in [7] was inactive.

On to `CSCCC(NC(=O)CCN1C(=O)c2ccccc2C1=O)C(=O)O` (stereo not given), for which the cell count in assay [1] came to 366. In addition, the inhibition in [1] is 1.8% (inactive); in assay [3], -76.8% (inactive); in [8], 15.7% (inactive); in assay [9] it was 19.3% (inactive). Besides, the inhibition of aggregation in assay [2] was -10.9% (inactive). Besides, the nuclei count in assay [2] was found to be 99.7%; in assay [3], 110%. Moreover, the fluorescence slope in assay [4] was -0.411 (inactive). Further, the NADPH fluorescence slope in assay [5] is 2e-07 (inactive). Further, in assay [6], the slope is 0.00495 (inactive). For the same compound, the call in assay [7] was inactive.

Turning to `COC(=O)c1ccc(CSc2nnnn2Cc2ccccc2)cc1`, in [1], the cell count is 341. In addition, the inhibition in [1] was 3% (inactive); in assay [3], -32.4% (inactive); in assay [8], 9.31% (inactive); in assay [9] it was 37.9% (inactive). The inhibition of aggregation in assay [2] is -32.1% (inactive). The nuclei count in assay [2] amounted to 108%; in assay [3], 104%. Further, the fluorescence slope in [4] was -0.322 (inactive). Also, in assay [5], the NADPH fluorescence slope is 3.4e-06 (inactive). The slope in [6] is 0.00496 (inactive). Moreover, in assay [7], the call was inactive.

On to `O=C(CN1CCN(Cc2ccc3c(c2)OCO3)CC1)N1CCc2[nH]c3ccc(F)cc3c2C1`, for which, in [1], the cell count was 687. For the same compound, the inhibition was 13.9% (inactive) in assay [1], 34.4% (inactive) in [3], 12% (inactive) in [8] and 4.08% (inactive) in assay [9]. In addition, the inhibition of aggregation in assay [2] was 6.4% (inactive). Also, the nuclei count in assay [2] was 96.6%; in assay [3], 101%. The fluorescence slope in [4] is -0.409 (inactive). The NADPH fluorescence slope in [5] was -6.8e-05 (inactive). The slope in assay [6] was 0.00435 (inactive). The call in assay [7] was inactive.

Regarding `O=C(O)CC(C(=O)Nc1cccc(C(F)(F)F)c1)C1CCCO1` (stereo not given), in [1], the cell count was 548. Further, the inhibition in [1] was -10.1% (inactive); in [3], 2.3% (inactive); in assay [8], -2.64% (inactive); in [9], 7.18% (inactive). Besides, in assay [2], the inhibition of aggregation was 9.8% (inactive). Also, the nuclei count in assay [2] worked out at 101%; in assay [3], 92.1%. Moreover, in [4], the fluorescence slope is -0.375 (inactive). Further, the NADPH fluorescence slope in [5] is -2.9e-05 (inactive). For the same compound, the slope in assay [6] is 0.00461 (inactive). Further, the result in [7] was inactive.

For `Cc1[nH]nc(-c2ccc(O)c(C)c2O)c1-c1cnn(-c2ccccc2)c1`, the cell count in assay [1] amounted to 345. In addition, the inhibition in [1] is 1.5% (inactive); in assay [3], 45.5% (inactive); in assay [8] it was 11.4% (inactive); in assay [9], 5.23% (inactive). Further, the inhibition of aggregation in assay [2] was 10.3% (inactive). The nuclei count in assay [2] stood at 111%; in [3], 97.8%. Further, the fluorescence slope in [4] is -0.438 (inactive). Besides, in assay [5], the NADPH fluorescence slope is -2.4e-05 (inactive). Besides, the slope in assay [6] was 0.00436 (inactive). Further, the result in assay [7] was inactive.

Take `Cc1ccc(Nc2nc(N)nc(CN3CCN(Cc4ccc5c(c4)OCO5)CC3)n2)cc1`: the cell count in assay [1] came to 385. The inhibition in assay [1] was 4.6% (inactive); in assay [3], -82.2% (inactive); in assay [8] it was 1.9% (inactive); in [9], 7.26% (inactive). Also, in [2], the inhibition of aggregation was 54.3% (active). Besides, the nuclei count was found to be 91.6% in [2] and 102% in assay [3]. Further, the fluorescence slope in assay [4] was -0.367 (inactive). In addition, the NADPH fluorescence slope in [5] was -4.6e-05 (inactive). For the same compound, in [6], the slope was 0.00487 (inactive). The compound was classed as inactive in assay [7].

As to `COc1ccc(CC(=O)Nc2cc(Cl)ccc2O)cc1`, the cell count in assay [1] stood at 605. For the same compound, the inhibition in assay [1] was -9.3% (inactive); in assay [3], -72% (inactive); in [8], -8.56% (inactive); in assay [9], -1.02% (inactive). Further, the inhibition of aggregation in assay [2] was 12% (inactive). In addition, the nuclei count in assay [2] worked out at 99.8%; in assay [3], 108%. Moreover, in assay [4], the fluorescence slope was -0.409 (inactive). Besides, the NADPH fluorescence slope in assay [5] is -1.5e-05 (inactive). In addition, the slope in [6] is 0.00576 (inactive). Besides, in assay [7], the outcome was inactive.

Turning to `O=C(COC(=O)c1ccccc1C(=O)c1ccccc1)c1ccco1`, in [1], the cell count was 327. Further, the inhibition was 7.4% (inactive) in assay [1], 4% (inactive) in [3], -5.98% (inactive) in assay [8] and 2.21% (inactive) in assay [9]. Also, the inhibition of aggregation in assay [2] is -2.3% (inactive). In addition, the figures for the nuclei count in assay [2] and in [3] were 89.2% and 113%, respectively. In addition, the fluorescence slope in [4] was -0.501 (inactive). Further, in assay [5], the NADPH fluorescence slope is 2.4e-06 (inactive). Further, the slope in assay [6] was 0.00441 (inactive). The compound was called inactive in assay [7].

The record behind these values is PubChem BioAssay.
